# Measurements collected from several papers.
# Protocols differ between the studies behind these lines.
# Target: Serine/threonine-protein kinase N1 (PKN1, Homo sapiens, UniProt Q16512)
SMILES,assay,setting,remaining binding [%]
Cc1nc(N2CC[C@@H](O)C2)ncc1-c1cc(C(F)(F)F)cc2[nH]ncc12,"binding, competition with immobilised ligand",1 µM,100
C[C@@H](c1ccc(-n2cnc3c(N)ncnc32)cc1)N1CCc2nn(C)c(Cc3ccccc3)c2C1=O,"binding, competition with immobilised ligand",0.1 µM,98
O=C1CCc2cc(Nc3cc(OC4CCOCC4)c([N+](=O)[O-])cc3Cl)ccc2N1,"cell-free assay, competition with immobilised ligand",1 µM,100
c1cncc(-c2cccc(Nc3nccc(NC4CCCCC4)n3)c2)c1,"binding, competition with immobilised ligand",10 µM,64
CNC(=O)[C@@H]1CC[C@@H](n2c(-c3ccc4cnccc4c3)nc3ccc(C(=O)NCc4cccc(C(N)=O)c4)cc32)C1,"binding, competition with immobilised ligand",1 µM,92
CCc1ccccc1C(=O)Nc1n[nH]c2c(C)c(F)c(C3C(C#N)=C(C)N(C)C(C)=C3C#N)cc12,"cell-free assay, competition with immobilised ligand",1 µM,100
CCN1CCN(Cc2ccc(C(=O)Nc3ccc(C)c(Oc4ccc5c(c4)CC(=O)N5)c3)cc2C(F)(F)F)CC1,"binding, competition with immobilised ligand",1 µM,100
O=C(c1ccc(Nc2ncc(Cl)c(-c3ccc(Cl)s3)n2)cc1)N1CCC(N2CCCC2)CC1,"binding, competition with immobilised ligand",1 µM,25
c1cnn2ncc(-c3ccnc(N4CCC45COC5)n3)c2c1,binding,1 µM,87
O=C(NCCCN1CCOCC1)c1ccc(Nc2nccc(-c3cc4ccccc4s3)n2)cc1,"binding, competition with immobilised ligand",1 µM,37
F[C@@H]1CCN(c2nccc(-c3cnn4ncccc34)n2)C1,binding,1 µM,100
O=C(Nc1c[nH]nc1C(=O)NC1CCNCC1)c1cc(F)cc(F)c1,"binding, competition with immobilised ligand",1 µM,100
N[C@H]1CCN(c2nccc(-c3cnn4ncccc34)n2)C1,binding,1 µM,86
COc1ccc2c(c1)O[C@@H](c1ccc(OC)c(OC)c1)C[C@H]2NC(=O)C1(c2ccc3c(c2)OC(F)(F)O3)CC1,"cell-free assay, competition with immobilised ligand",1 µM,96
CN(CCCC(F)(F)F)c1nccc(-c2cnn3ncccc23)n1,binding,1 µM,100
CC1=C(C#N)C(c2ccc3c(c2)c(NC(=O)c2ccccc2C)nn3C)C(C#N)=C(C)N1,"cell-free assay, competition with immobilised ligand",1 µM,78
COc1ccnn2ncc(-c3ccnc(N(C)C)n3)c12,binding,1 µM,74
C[C@H](c1ccc(F)cc1)N(Cc1cccc(C(=O)O)c1)C(=O)c1cnc2ccccc2c1,"cell-free assay, competition with immobilised ligand",1 µM,100
CN(C)c1nccc(-c2cnn3ncccc23)n1,binding,1 µM,98
Cc1cnc(Nc2ccc(C(=O)N3CCC(N4CCCC4)CC3)cc2)nc1-c1cc2ccccc2s1,"binding, competition with immobilised ligand",1 µM,1.2
Cc1cnn2ncc(-c3ccnc(N(C)C)n3)c2c1,binding,1 µM,99
O=C(NS(=O)(=O)c1ccc(NCC2CCOCC2)c([N+](=O)[O-])c1)c1ccc(N2CCN(Cc3ccc(C(F)(F)F)cc3-c3ccc(Cl)cc3)CC2)cc1Oc1cnc2[nH]ccc2c1,"cell-free assay, competition with immobilised ligand",1 µM,100
